Measurements as given in PMC12811664 (Angewandte Chemie (International Ed. in English), 2025).
Substitutions are numbered along the chain they refer to.

Tests used:
[1] = target: T1, DC-SIGN ECD (Homo sapiens, UniProt Q9NNX6); experiment: Plate-based horseradish peroxidase; type: biochemical
T1 sequence (Q9NNX6 64-404): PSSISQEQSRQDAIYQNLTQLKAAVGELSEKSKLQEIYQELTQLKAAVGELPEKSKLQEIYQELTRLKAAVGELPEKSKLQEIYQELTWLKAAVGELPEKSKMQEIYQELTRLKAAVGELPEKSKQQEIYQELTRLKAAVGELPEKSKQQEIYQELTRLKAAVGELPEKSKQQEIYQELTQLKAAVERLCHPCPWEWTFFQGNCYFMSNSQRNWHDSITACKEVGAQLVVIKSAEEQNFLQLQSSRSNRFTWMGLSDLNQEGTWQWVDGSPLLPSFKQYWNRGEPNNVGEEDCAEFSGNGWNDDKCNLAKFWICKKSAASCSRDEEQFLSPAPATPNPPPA
In short: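 Purified DC-SIGN extracellular domain immobilized on plates. Incubated overnight at 4 °C or room temperature with test compound at 0.5 mM for the screen, or at a concentration series for dose-response (overnight, RT, or varied incubation times). After washing, HRP added; it binds via its own glycans. Bound HRP read by peroxidase activity relative to DMSO control. Hit cutoff ≥50% change. EDTA, mannan and mannose used as controls. Mean of three biological replicates.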

[2] = target: T2, DC-SIGN CRD (Homo sapiens, UniProt Q9NNX6); experiment: Grating-coupled interferometry; type: binding; details: mannose-PEG3 sensor; for EC50: EC50, GCI binding response, overnight incubation at RT
T2 sequence (Q9NNX6 253-404): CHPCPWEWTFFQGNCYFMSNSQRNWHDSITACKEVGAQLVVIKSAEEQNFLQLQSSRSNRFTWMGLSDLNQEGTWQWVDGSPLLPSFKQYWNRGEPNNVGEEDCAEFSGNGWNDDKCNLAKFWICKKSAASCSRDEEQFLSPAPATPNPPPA

[3] = target: T3, DC-SIGN ECD K373R (Homo sapiens, UniProt Q9NNX6, K373R); experiment: HRP binding assay with Lys mutant K373R; type: biochemical
T3 sequence (Q9NNX6 64-404 K373R): T1 sequence (Q9NNX6 64-404) with K310R

[4] = target: T4, DC-SIGN ECD K295R (Homo sapiens, UniProt Q9NNX6, K295R); experiment: HRP binding assay with Lys mutant K295R; type: biochemical
T4 sequence (Q9NNX6 64-404 K295R): T1 sequence (Q9NNX6 64-404) with K232R

[5] = target: T5, DC-SIGN ECD K340R (Homo sapiens, UniProt Q9NNX6, K340R); experiment: HRP binding assay with Lys mutant K340R; type: biochemical
T5 sequence (Q9NNX6 64-404 K340R): T1 sequence (Q9NNX6 64-404) with K277R

[6] = target: T6, DC-SIGN CRD wild type (Homo sapiens, UniProt Q9NNX6); experiment: Dynamic light scattering of modified protein; details: protein-compound ratios up to 1:10
T6 sequence (Q9NNX6 253-404): T2 sequence (Q9NNX6 253-404)

[7] = target: T7, DC-SIGN CRD M270F (Homo sapiens, UniProt Q9NNX6, M270F); experiment: Dynamic light scattering of modified protein, M270F mutant; details: secondary site blocked
T7 sequence (Q9NNX6 253-404 M270F): T2 sequence (Q9NNX6 253-404) with M18F

EC50 [1]	EC50 [2]	activity (EC50) on mutant compared to the wild type, HRP assay [3]	activity (EC50) on mutant compared to the wild type, HRP assay [4]	activity (EC50) on mutant compared to the wild type, HRP assay [5]	change of protein hydrodynamic size upon modification (DLS) [6]	change of protein hydrodynamic size upon modification (DLS) [7]	screening outcome, activity change compared to the DMSO control ([1]; 0.5 mM compound, overnight, cutoff ∼50% activity change)	time dependency of dose-response after varying incubation times, HRP assay ([1]; reaction quenched at different time points)	Hill slope (nH), GCI [2]	IC50 [1]	SMILES
30 µM	200 µM	No change in EC50	No change in EC50	No change in EC50	induces oligomerization	lack of oligomerization	–	–	–	–	O=C(ON1C(=O)CCC1=O)c1cc(C(F)(F)F)cc(C(F)(F)F)c1 [Compound 11, 2,5-dioxopyrrolidin-1-yl 3,5-bis(trifluoromethyl)benzoate]
–	–	–	–	–	–	–	potential inhibitor	–	–	–	O=Cc1cc2ccccc2cc1C=O [Compound 30, naphthalene‐2,3‐dicarbaldehyde]
–	100 µM	drastically reduced activity	EC50s similar to that of the wild type	EC50s similar to that of the wild type	no increase in size	–	–	clear time dependency	≈ 1	–	COc1c(Nc2cc(C(F)(F)F)cc(C(F)(F)F)c2)c(=O)c1=O [Compound 33, 3-((3,5-bis(trifluoromethyl)phenyl)amino)-4-methoxycyclobut-3-ene-1,2-dione]
–	–	–	–	–	–	–	–	–	–	11400 µM	OC[C@H]1OC(O)[C@@H](O)[C@@H](O)[C@@H]1O (stereo partly shown) [mannose, reference compound]
